Experiment [1] concerns the target T1, Chromodomain Y-like protein (Homo sapiens) (UniProt Q9Y232).
T1 sequence (whole entry): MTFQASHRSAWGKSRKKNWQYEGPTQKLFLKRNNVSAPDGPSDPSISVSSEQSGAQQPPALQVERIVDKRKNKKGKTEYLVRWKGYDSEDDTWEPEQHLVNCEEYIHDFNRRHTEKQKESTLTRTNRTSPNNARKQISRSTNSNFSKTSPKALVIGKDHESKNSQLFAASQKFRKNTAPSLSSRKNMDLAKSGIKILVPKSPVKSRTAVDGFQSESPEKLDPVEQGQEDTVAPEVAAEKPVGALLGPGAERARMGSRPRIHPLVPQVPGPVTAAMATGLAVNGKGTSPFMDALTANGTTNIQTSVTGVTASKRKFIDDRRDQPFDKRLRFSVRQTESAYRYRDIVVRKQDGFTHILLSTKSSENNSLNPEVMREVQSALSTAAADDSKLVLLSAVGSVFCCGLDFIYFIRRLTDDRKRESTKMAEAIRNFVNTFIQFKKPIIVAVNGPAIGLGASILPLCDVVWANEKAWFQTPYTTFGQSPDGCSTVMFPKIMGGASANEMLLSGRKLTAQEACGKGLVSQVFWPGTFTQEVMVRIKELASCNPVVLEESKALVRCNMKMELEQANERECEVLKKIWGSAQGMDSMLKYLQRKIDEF
Nature of the experiment: Inhibition of CDYL in human HEK293T cells assessed as increase in VGF mRNA expression at 50 to 200 uM incubated for 24 hrs by RT-qPCR analysis. Format: cell-based. A digest of the protocol:
(§1)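 SH-SY5Y or HEK-293T cells grown in DMEM with 10% FBS and treated with compound for 24 h. mRNA quantified by SYBR green RT-qPCR after DNase treatment, 2^-ΔΔCt method with GAPDH as reference, relative to DMSO. Mean ± S.E.M. of triplicate experiments, Student's t-test.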

Experiment [2] has as its target T1, Chromodomain Y-like protein (Homo sapiens). The experiment is described as follows: Inhibition of CDYL in human SH-SY5Y cells assessed as decrease in enrichment of H3K27me3 at BDNF promoter site at 150 uM incubated for 24 hrs by ChIP-qPCR analysis. Type of experiment: cell-based. A digest of the protocol:
(§2)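 About 1×10^7 SH-SY5Y cells given 150 µM compound or DMSO for 24 h, fixed in 1% formaldehyde for 10 min. Chromatin immunoprecipitated overnight-style (12 h, 4 °C) with CDYL or H3K27me3 antibody, captured on Protein A/G beads, washed, decrosslinked at 65 °C. Promoter DNA quantified by qPCR, mean ± S.E.M. of triplicate experiments, Student's t-test.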

In the next experiment the test system is SH-SY5Y. Nature of the experiment: Effect on CDYL recruitment onto HOXA3 promoter site in human SH-SY5Y cells at 150 uM incubated for 24 hrs by ChIP-qPCR analysis. Type of experiment: functional, cell-based. A digest of the protocol:
as §2

The target of experiment [3] is T1, Chromodomain Y-like protein (Homo sapiens). Nature of the experiment: Inhibition of CDYL in human SH-SY5Y cells assessed as increase in VGF mRNA expression incubated for 24 hrs by RT-qPCR analysis. Format: cell-based. A digest of the protocol:
as §1

Activity calls are given as the source filed them. The rule behind the calls is not given here.

In the case of `O=C(Cn1c(=O)oc2ccccc21)N1CCC(N2CCCC2)CC1`, the outcome in experiment [1] was Active. Moreover, the inhibition result in experiment [2] was “Active”. Also, the result with SH-SY5Y was inactive. In addition, the Activity result in experiment [3] was “Dose-dependent effect”.
